Seven compounds from ChEMBL document CHEMBL1155742, “Phomoxanthones A and B, novel xanthone dimers from the endophytic fungus Phomopsis species” (J Nat Prod, 2001) can be followed below.

One test concerns Plasmodium falciparum. The test can be described thus: Antimalarial activity against multidrug-resistant Plasmodium falciparum K1 by [3H]hypoxanthine uptake. In kind it is functional, organism-based. An outline of the steps:
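Multidrug-resistant P. falciparum K1 tested in vitro by microculture radioisotope technique. IC50 is the concentration giving 50% reduction of parasite growth, measured as [3H]-hypoxanthine uptake, reported in µg/mL.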

Test [1] has as its system Mycobacterium tuberculosis. Put plainly: Antitubercular activity against Mycobacterium tuberculosis H37Ra by microplate Alamar blue assay. The test is classed as functional. The essentials: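 Growth inhibition of M. tuberculosis H37Ra measured by Microplate Alamar Blue Assay; activity reported as MIC in µg/mL.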
In another test the test system is KB. Put plainly: Cytotoxicity against human KB cells by SRB assay. In kind it is functional, cell-based. The essentials: (§1)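 Purified compounds tested for cytotoxicity by a colorimetric method on human epidermoid carcinoma KB, human breast cancer BC-1 and African monkey kidney fibroblast Vero cells. Values are IC50 in µg/mL. Ellipticine served as the standard for KB and BC-1.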

Test [2] is described as follows: Cytotoxicity against human BC1 cells by SRB assay. In kind it is functional, cell-based. An outline of the steps:
as §1
(The SRB assay estimates cell density from bound dye.)

A further test relates to Vero. Put plainly: Cytotoxicity against african green monkey Vero cells by SRB assay. In kind it is cell-based. Particulars: Chlorocebus sabaeus. The essentials:
as §1

Converted amounts (≈) assume the structure as drawn.

The term IC50 denotes the concentration needed to halve the response being measured. As to `C[C@@H]1CC[C@H]2[C@@H](C)C(=O)O[C@@H]3O[C@@]4(C)CC[C@@H]1[C@]32OO4` [ARTEMISININ], the IC50 in the test on Plasmodium falciparum was 0.0011 µg/mL (≈ 0.0039 µM).
One may read the MIC as the least concentration at which growth counts as inhibited. In the case of `C[C@@H]1CC(O)=C2C(=O)c3c(O)ccc(-c4ccc(O)c5c4O[C@@]4(CO)C(=C(O)C[C@@H](C)[C@H]4O)C5=O)c3O[C@]2(CO)[C@@H]1O` [DEACETYLPHOMOXANTHONE A], the IC50 was over 20 µg/mL in the test with Plasmodium falciparum, over 20 µg/mL in the test with KB, over 20 µg/mL in test [2] and over 50 µg/mL with Vero. Besides, the MIC in test [1] is over 200 µg/mL.
In the case of `Cc1c2ccncc2c(C)c2c1[nH]c1ccccc12` [ELLIPTECINE], the IC50 came out at 0.46 µg/mL (≈ 1.87 µM) in the test with KB and 0.6 µg/mL (≈ 2.44 µM) in test [2].
In test [1], `NNC(=O)c1ccncc1` [ISONIAZID] gave an MIC of 0.05 µg/mL (≈ 0.365 µM).
On the same count and under the same terms, under `NC[C@H]1O[C@H](O[C@H]2[C@H](O)[C@@H](O[C@H]3O[C@H](CO)[C@@H](O)[C@H](N)[C@H]3O)[C@H](N)C[C@@H]2N)[C@H](O)[C@@H](O)[C@@H]1O.O=S(=O)(O)O` [KANAMYCIN SULFATE] stands 2.5 µg/mL.
On to `CC(=O)OC[C@]12Oc3c(-c4ccc(O)c5c4O[C@@]4(COC(C)=O)C(=C(O)C[C@@H](C)[C@H]4OC(C)=O)C5=O)ccc(O)c3C(=O)C1=C(O)C[C@@H](C)[C@H]2OC(C)=O` [PHOMOXANTHONE A], for which the IC50 in the test on Plasmodium falciparum came to 0.11 µg/mL (≈ 0.147 µM); in the test on KB, 0.99 µg/mL (≈ 1.32 µM); in test [2] it was 0.51 µg/mL (≈ 0.679 µM); in the test with Vero, 1.4 µg/mL (≈ 1.86 µM). The same compound registered an MIC in test [1] of 0.5 µg/mL (≈ 0.666 µM).
Taken in the same sequence, the figures for `CC(=O)OC[C@]12Oc3ccc(-c4ccc(O)c5c4O[C@@]4(COC(C)=O)C(=C(O)C[C@@H](C)[C@H]4OC(C)=O)C5=O)c(O)c3C(=O)C1=C(O)C[C@@H](C)[C@H]2OC(C)=O` [PHOMOXANTHONE B] were 0.33 µg/mL (≈ 0.44 µM), 4.1 µg/mL (≈ 5.46 µM), 0.7 µg/mL (≈ 0.932 µM), 1.8 µg/mL (≈ 2.4 µM) and 6.25 µg/mL (≈ 8.33 µM).
